Calls of active or inactive are those of the source. No cut-off for these calls is given here.
Legend:
Staphylococcus aureus [1] = test: Antibacterial activity against methicillin-resistant Staphylococcus aureus ATCC 43300 after 8 to 12 hrs by colorimetric microdilution broth technique; assay type: functional
Method in brief: (§1)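 Broth microdilution with a colorimetric read-out. Bacteria were suspended in RPMI1640 with 1% Alamar Blue. Compound was dissolved in DMSO as a 25 mg/ml stock and added to the first row, then serially halved to a 128-fold final dilution. Plates were incubated at 37 °C for 8–12 h. MIC was the lowest concentration preventing the blue-to-red indicator change. Each assay was run at least three times.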

Staphylococcus aureus [2] = test: Antibacterial activity against Staphylococcus aureus TISTR517 after 8 to 12 hrs by colorimetric microdilution broth technique; assay type: functional
Method in brief: (§2)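 Broth microdilution in RPMI1640. Bacterial suspension in RPMI1640 is mixed with 1% Alamar Blue. Sample dissolved in DMSO at 25 mg/ml (stock) is added to the first row, then serially diluted two-fold down the plate to 128-fold. Plates are incubated at 37 °C for 8–12 h. MIC is the lowest concentration preventing the Alamar Blue change from blue to red. At least three repeats.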

Bacillus subtilis [3] = test: Antibacterial activity against Bacillus subtilis after 8 to 12 hrs by colorimetric microdilution broth technique; assay type: functional; method in brief: as §2
Enterococcus faecalis [4] = test: Antibacterial activity against vancomycin-resistant Enterococcus faecalis ATCC 51299 after 8 to 12 hrs by colorimetric microdilution broth technique; assay type: functional; method in brief: as §1
Enterococcus faecalis [5] = test: Antibacterial activity against Enterococcus faecalis TISTR459 after 8 to 12 hrs by colorimetric microdilution broth technique; assay type: functional; method in brief: as §1
Salmonella typhi [6] = test: Antibacterial activity against Salmonella typhi after 8 to 12 hrs by colorimetric microdilution broth technique; assay type: functional, Salmonella enterica subsp. enterica serovar Typhi; details: Salmonella enterica; method in brief: as §1
Shigella sonnei [7] = test: Antibacterial activity against Shigella sonnei after 8 to 12 hrs by colorimetric microdilution broth technique; assay type: functional; method in brief: as §2
Staphylococcus aureus [8] = test: Antibacterial activity against Staphylococcus aureus TISTR517 at up to 300 ug/ml after 8 to 12 hrs by colorimetric microdilution broth technique; assay type: functional, organism-based; method in brief: as §2
Pseudomonas aeruginosa [9] = test: Antibacterial activity against Pseudomonas aeruginosa at up to 300 ug/ml after 8 to 12 hrs by colorimetric microdilution broth technique; assay type: functional, organism-based; method in brief: as §2
Salmonella typhi [10] = test: Antibacterial activity against Salmonella typhi at up to 300 ug/ml after 8 to 12 hrs by colorimetric microdilution broth technique; assay type: functional, organism-based; details: Salmonella enterica subsp. enterica serovar Typhi; method in brief: as §1
Pseudomonas aeruginosa [11] = test: Antibacterial activity against Pseudomonas aeruginosa after 8 to 12 hrs by colorimetric microdilution broth technique; assay type: functional; method in brief: as §2
Bacillus subtilis [12] = test: Antibacterial activity against Bacillus subtilis at up to 300 ug/ml after 8 to 12 hrs by colorimetric microdilution broth technique; assay type: functional, organism-based; method in brief: as §2
Enterococcus faecalis [13] = test: Antibacterial activity against vancomycin-resistant Enterococcus faecalis ATCC 51299 at up to 300 ug/ml after 8 to 12 hrs by colorimetric microdilution broth technique; assay type: functional, organism-based; method in brief: as §1
Enterococcus faecalis [14] = test: Antibacterial activity against Enterococcus faecalis TISTR459 at up to 300 ug/ml after 8 to 12 hrs by colorimetric microdilution broth technique; assay type: functional, organism-based; method in brief: as §2
Shigella sonnei [15] = test: Antibacterial activity against Shigella sonnei at up to 300 ug/ml after 8 to 12 hrs by colorimetric microdilution broth technique; assay type: functional, organism-based; method in brief: as §2

SMILES | MIC (Staphylococcus aureus [1]) [µg/mL] | MIC (Staphylococcus aureus [2]) [µg/mL] | MIC (Bacillus subtilis [3]) [µg/mL] | MIC (Enterococcus faecalis [4]) [µg/mL] | MIC (Enterococcus faecalis [5]) [µg/mL] | MIC (Salmonella typhi [6]) [µg/mL] | MIC (Shigella sonnei [7]) [µg/mL] | MIC (Staphylococcus aureus [8]) | MIC (Pseudomonas aeruginosa [9]) | MIC (Salmonella typhi [10]) | MIC (Pseudomonas aeruginosa [11]) [µg/mL] | MIC (Bacillus subtilis [12]) | MIC (Enterococcus faecalis [13]) | MIC (Enterococcus faecalis [14]) | MIC (Shigella sonnei [15])
CCOc1ccc(/C=C/c2ccc3ccccc3[n+]2C)cc1.Nc1ccc(S(=O)(=O)[O-])cc1 [listing 1 of 2 here] | 4.68 | 37.5 | 37.5 | 75 | 37.5 | 75 | 75 | – | – | – | – | – | – | – | –
CN(C)c1ccc(/C=C/c2ccc3ccccc3[n+]2C)cc1.COc1ccc(S(=O)(=O)[O-])cc1 | – | – | – | – | – | – | – | inactive | inactive | inactive | – | – | – | – | –
CN(C)c1ccc(/C=C/c2ccc3ccccc3[n+]2C)cc1.O=S(=O)([O-])c1ccc(Br)cc1 | 2.34 | 2.34 | 2.34 | 2.34 | 2.34 | 300 | 2.34 | – | – | – | 300 | – | – | – | –
CN(C)c1ccc(C=Cc2cccc[n+]2C)cc1.[I-] | 37.5 | 300 | 300 | 300 | 300 | 300 | 300 | – | – | – | 300 | – | – | – | –
CN(C)c1ccc(/C=C/c2ccc3ccccc3[n+]2C)cc1.[I-] | 9.37 | 18.8 | 9.37 | 4.68 | 18.8 | 300 | 4.68 | – | – | – | 300 | – | – | – | –
CCOc1ccc(/C=C/c2ccc3ccccc3[n+]2C)cc1.Nc1ccc(S(=O)(=O)[O-])cc1 [listing 2 of 2 here] | – | – | – | – | – | – | – | – | inactive | – | – | – | – | – | –
CCOc1ccc(/C=C/c2cccc[n+]2C)cc1 | – | – | – | – | – | – | – | inactive | inactive | inactive | – | inactive | inactive | inactive | inactive
CN(C)c1ccc(/C=C/c2cccc[n+]2C)cc1 | – | – | – | – | – | – | – | inactive | – | – | – | – | – | inactive | inactive
CN(C)c1ccc(/C=C/c2cccc[n+]2C)cc1.Cc1ccc(S(=O)(=O)[O-])cc1 | 37.5 | 300 | 150 | 300 | 300 | 300 | 300 | – | – | – | 150 | – | – | – | –
CCOc1ccc(/C=C/c2cccc[n+]2C)cc1.O=S(=O)([O-])c1ccc(Br)cc1 | 18.8 | – | – | – | – | 300 | 300 | – | – | – | – | – | – | – | –

— ChEMBL document CHEMBL1240464, “Synthesis, structure and in vitro antibacterial activities of new hybrid disinfectants quaternary ammonium compounds: pyridinium and quinolinium stilbene benzenesulfonates” (2010)
